# Published values pooled from the literature.
# Lines come from different studies, so protocols differ.
# ADRA2A: Alpha-2A adrenergic receptor (ADRA2A, Homo sapiens, UniProt P08913)
# CA2: Carbonic anhydrase 2 (CA2, Homo sapiens, UniProt P00918)
# CA1: Carbonic anhydrase 1 (CA1, Homo sapiens, UniProt P00915)
SMILES,target,observed,mode,technique,Ki [µM]
Cc1cc(Oc2ncccc2CN2CCN(c3ccccn3)CC2)ccc1-c1c(C)c(=O)[nH]c(=O)n1C,ADRA2A,ligand displacement,,radioligand,0.123
Cc1ccc(C(=O)Nc2nnc(S(N)(=O)=O)s2)cc1,CA2,enzyme activity,inhibitor,stopped-flow,0.0211
COc1ccc(N2CCN(Cc3cccnc3Oc3ccc(-c4c(C)c(=O)[nH]c(=O)n4C)c(C)c3)CC2)cc1,ADRA2A,ligand displacement,,radioligand,1.32
COc1ccnc(C[S+]([O-])c2nc3ccc(OC(F)F)cc3[nH]2)c1OC (stereo not drawn),CA2,enzyme activity,inhibitor,absorbance,8.72
Cc1ccc(-n2cc(CNC(=O)c3ccc(=O)oc3)nn2)cc1,CA1,enzyme activity,inhibitor,stopped-flow,> 100
NS(=O)(=O)c1nnc(NC(=O)C2CCC3(CCCC3)CC2)s1,CA2,enzyme activity,inhibitor,stopped-flow,0.0594
CC[C@H]1OC(=O)[C@H](C)[C@@H](O[C@H]2C[C@@](C)(OC)[C@@H](O)[C@H](C)O2)[C@H](C)[C@@H](O[C@@H]2O[C@H](C)C[C@H](N(C)C)[C@H]2O)[C@](C)(O)C[C@@H](C)CN(C)[C@H](C)[C@@H](O)[C@]1(C)O,CA2,enzyme activity,inhibitor,absorbance,8.17
Cc1cc(Oc2ncccc2CN2CCN(c3ccc(Br)cc3)CC2)ccc1-c1c(C)c(=O)[nH]c(=O)n1C,ADRA2A,ligand displacement,,radioligand,0.841
C#CCOC(=O)c1ccc(=O)oc1,CA1,enzyme activity,inhibitor,stopped-flow,> 100
Cc1cc(Oc2ncccc2CN2CCN(c3ccccc3Cl)CC2)ccc1-c1c(C)c(=O)[nH]c(=O)n1C,ADRA2A,ligand displacement,,radioligand,0.08
O=C(NCc1cn(-c2ccc([N+](=O)[O-])cc2)nn1)c1ccc(=O)oc1,CA1,enzyme activity,inhibitor,stopped-flow,> 100
Nc1ccc(S(=O)(=O)c2ccc(N)cc2)cc1,CA1,enzyme activity,inhibitor,,11.6
OC1CCN(c2ccc(/C=N/NC(=S)Nc3cccc(Cl)c3Cl)cc2)CC1,CA2,enzyme activity,inhibitor,,0.271
Cc1cc(Oc2ncccc2CN2CCN(c3ccccc3C(F)(F)F)CC2)ccc1-c1c(C)c(=O)[nH]c(=O)n1C,ADRA2A,ligand displacement,,radioligand,0.175
CC(C)(C(=O)O)c1ccc(C(O)CCCN2CCC(C(O)(c3ccccc3)c3ccccc3)CC2)cc1 (stereo not drawn),CA2,enzyme activity,inhibitor,absorbance,17.9
O=C(NCc1cn(-c2ccc(Cl)cc2)nn1)c1ccc(=O)oc1,CA1,enzyme activity,inhibitor,stopped-flow,> 100
CC(C(=O)Nc1nnc(S(N)(=O)=O)s1)C1CCCCC1 (stereo not drawn),CA2,enzyme activity,inhibitor,stopped-flow,0.0183
CC1=C(/C=C/C(C)=C/C=C/C(C)=C\C(=O)O)C(C)(C)CCC1,CA1,enzyme activity,inhibitor,,5.75
Cc1cc(Oc2ncccc2CN2CCN(c3cccc(C)c3C)CC2)ccc1-c1c(C)c(=O)[nH]c(=O)n1C,ADRA2A,ligand displacement,,radioligand,0.0419
CN(C/C=C/C#CC(C)(C)C)Cc1cccc2ccccc12,CA2,enzyme activity,inhibitor,absorbance,20.3
CC1(C)CCN(CC(=O)Nc2nnc(S(N)(=O)=O)s2)CC1,CA2,enzyme activity,inhibitor,stopped-flow,0.0311
Cc1ccc(-n2cc(COC(=O)c3ccc(=O)oc3)nn2)cc1,CA1,enzyme activity,inhibitor,stopped-flow,> 100
COc1cc(C)c(/C=C/C(C)=C/C=C/C(C)=C/C(=O)O)c(C)c1C,CA2,enzyme activity,inhibitor,absorbance,7.94
Cc1cc(Oc2ncccc2CN2CCN(c3ccc(F)c(F)c3)CC2)ccc1-c1c(C)c(=O)[nH]c(=O)n1C,ADRA2A,ligand displacement,,radioligand,0.418
NS(=O)(=O)c1nnc(NC(=O)C2CCC3(CCCCC3)C2)s1 (stereo not drawn),CA2,enzyme activity,inhibitor,stopped-flow,0.0401
Cc1cc(Oc2ncccc2CN2CCN(Cc3ccccc3Cl)CC2)ccc1-c1c(C)c(=O)[nH]c(=O)n1C,ADRA2A,ligand displacement,,radioligand,0.0812
C[C@H]1c2cccc(O)c2C(=O)C2=C(O)[C@]3(O)C(=O)C(C(N)=O)=C(O)[C@@H](N(C)C)[C@@H]3[C@@H](O)[C@@H]21,CA1,enzyme activity,inhibitor,,8.51
